Test results reported in ChEMBL document CHEMBL3877303 (J Med Chem, 2017).
Active and inactive are the calls of the source. The calls are words filed in the database; no cut-off is given here.

Assays:
[1] = molecular target: Vascular endothelial growth factor receptor 2 (Homo sapiens) (UniProt P35968); test: Inhibition of Tel-fused VEGFR2 (unknown origin) expressed in BAF3 cells assessed as growth inhibition measured after 72 hrs by CellTiter-Glo or CCK8 assay; type: cell-based
Summary of the method: (§1)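 BaF3 lines were made by retroviral transduction with kinase-fusion MSCV vectors packaged in HEK293T cells. Cells were selected with puromycin for 48 h, then selected again without IL-3 so growth depends on the introduced kinase. […] They were seeded at 1 to 2.5×10^4 cells/mL with compound dilutions and incubated 72 h. Viability was read by CellTiter-Glo luminescence or CCK-8 absorbance (450/655 nm), normalized to DMSO control; GI50 was curve-fitted from triplicate tests.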

[2] = Antiproliferative activity against human MOLM14 cells measured after 72 hrs by CellTiter-Glo or CCK8 assay; type: functional; details: MOLM-14, 72 h
Summary of the method: (§2)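 Cells at 1 to 2.5×10^4 cells/mL were incubated with a range of compound concentrations for 72 h. Viability was read by CellTiter-Glo luminescence or CCK-8 absorbance (450/655 nm) and normalized to DMSO control. GI50 came from curve fitting, with triplicate testing.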

[3] = Anticancer activity against human K562 cells xenografted in nu/nu mouse assessed as tumor growth inhibition at 100 mg/kg administered daily via oral gavage measured 28 days post compound treatment relative to vehicle-treated control; type: functional; details: 672 h, read-out: TGI
Summary of the method: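 Female nu/nu mice received ten million K562 cells subcutaneously in the right flank, in PBS mixed 1:1 with Matrigel. Daily oral gavage began at 200-400 mm³ tumor size, with 4 or 5 mice per group. Dosing was 25, 50 or 100 mg/kg/d or vehicle (0.5% methylcellulose/0.4% Tween80) for 28 days. Body weight and tumor size were normalized to initial values, and final tumor weight was recorded. Data are mean ± SEM.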

[4] = Antiproliferative activity against human GISTT1 cells measured after 72 hrs by CellTiter-Glo or CCK8 assay; type: functional; details: GISTT1, 72 h; summary of the method: as §2
[5] = molecular target: Tyrosine-protein kinase Blk (Homo sapiens, UniProt P51451); test: Inhibition of Tel-fused BLK (unknown origin) expressed in BAF3 cells assessed as growth inhibition measured after 72 hrs by CellTiter-Glo or CCK8 assay; type: cell-based; summary of the method: as §1
[6] = Antiproliferative activity against human MV4-11 cells measured after 72 hrs by CellTiter-Glo or CCK8 assay; type: functional; details: MV4-11, 72 h; summary of the method: as §2
[7] = Antiproliferative activity against CHO cells measured after 72 hrs by CellTiter-Glo or CCK8 assay; type: cell-based, Cricetulus griseus; details: chinese hamster; summary of the method: as §2
[8] = molecular target: T1, Discoidin domain-containing receptor 2 (Homo sapiens) (UniProt Q16832); test: Inhibition of BCR-fused DDR2 (unknown origin) expressed in BAF3 cells assessed as growth inhibition measured after 72 hrs by CellTiter-Glo or CCK8 assay; type: cell-based; summary of the method: as §1
T1 sequence (whole entry): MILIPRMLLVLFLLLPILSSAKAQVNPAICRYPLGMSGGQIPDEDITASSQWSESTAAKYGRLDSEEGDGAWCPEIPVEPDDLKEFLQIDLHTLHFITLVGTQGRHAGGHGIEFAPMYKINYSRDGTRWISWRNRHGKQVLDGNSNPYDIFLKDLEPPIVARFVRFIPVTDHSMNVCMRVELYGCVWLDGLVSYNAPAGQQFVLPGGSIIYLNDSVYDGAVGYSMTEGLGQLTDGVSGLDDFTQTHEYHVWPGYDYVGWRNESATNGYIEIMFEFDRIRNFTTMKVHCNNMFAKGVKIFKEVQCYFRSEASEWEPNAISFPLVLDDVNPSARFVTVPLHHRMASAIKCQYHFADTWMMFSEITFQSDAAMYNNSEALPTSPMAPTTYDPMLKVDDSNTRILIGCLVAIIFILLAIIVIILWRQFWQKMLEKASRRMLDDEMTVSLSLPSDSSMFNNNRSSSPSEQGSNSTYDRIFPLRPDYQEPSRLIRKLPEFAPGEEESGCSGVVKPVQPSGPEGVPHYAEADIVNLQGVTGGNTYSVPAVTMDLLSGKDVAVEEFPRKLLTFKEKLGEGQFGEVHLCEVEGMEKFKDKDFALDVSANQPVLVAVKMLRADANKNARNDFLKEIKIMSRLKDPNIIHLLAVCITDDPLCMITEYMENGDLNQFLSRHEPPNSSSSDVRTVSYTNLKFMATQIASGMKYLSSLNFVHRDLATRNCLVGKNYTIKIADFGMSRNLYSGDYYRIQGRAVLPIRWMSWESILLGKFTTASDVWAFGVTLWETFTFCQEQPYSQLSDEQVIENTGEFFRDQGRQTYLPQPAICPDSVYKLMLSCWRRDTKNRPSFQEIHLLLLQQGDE

[9] = molecular target: T2, Mast/stem cell growth factor receptor Kit (Homo sapiens, UniProt P10721); details: 1 uM
[10] = Antiproliferative activity against human GIST882 cells measured after 72 hrs by CellTiter-Glo or CCK8 assay; type: functional; details: GIST882, 72 h; summary of the method: as §2
[11] = Growth inhibition of mouse BAF3 cells measured after 72 hrs by CellTiter-Glo or CCK8 assay; type: cell-based; summary of the method: as §2
[12] = molecular target: T2, Mast/stem cell growth factor receptor Kit; details: GISTT1, 1 uM
[13] = Antiproliferative activity against human GIST48B cells measured after 72 hrs by CellTiter-Glo or CCK8 assay; type: functional; summary of the method: as §2
[14] = Antiproliferative activity against human Rec1 cells measured after 72 hrs by CellTiter-Glo or CCK8 assay; type: functional; details: Rec1, 72 h; summary of the method: as §2
[15] = Antiproliferative activity against human HL60 cells measured after 72 hrs by CellTiter-Glo or CCK8 assay; type: functional; details: HL-60, 72 h; summary of the method: as §2
[16] = Antiproliferative activity against human U937 cells measured after 72 hrs by CellTiter-Glo or CCK8 assay; type: functional; details: U-937, 72 h; summary of the method: as §2
[17] = molecular target: Tyrosine-protein kinase Lck (Homo sapiens, UniProt P06239); test: Inhibition of recombinant C-terminal His-tagged human LCK cytoplasmic domain expressed in baculovirus expression system measured after 1 hr by FRET based Z'Lyte assay
Summary of the method: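 Z'-LYTE FRET biochemical kinase assay run by Invitrogen on selected kinases identified from binding profiling; IC50 from dose-response.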

[18] = Half life in Sprague-Dawley rat at 10 mg/kg, po; type: ADME, organism-based; details: in vivo
Summary of the method: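 Male Sprague-Dawley rats aged six to eight weeks were fasted overnight and then dosed iv or orally. Blood (~0.2 mL) was drawn from the jugular vein into heparin and kept on ice. Sampling was at 1 min to 8 h for iv and 5 min to 24 h for oral. Plasma was separated by centrifugation at 2-8 °C and stored at -80 °C until analysis.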

Sequence of Vascular endothelial growth factor receptor 2 (Homo sapiens) (P35968 whole entry, the tested form may be a part): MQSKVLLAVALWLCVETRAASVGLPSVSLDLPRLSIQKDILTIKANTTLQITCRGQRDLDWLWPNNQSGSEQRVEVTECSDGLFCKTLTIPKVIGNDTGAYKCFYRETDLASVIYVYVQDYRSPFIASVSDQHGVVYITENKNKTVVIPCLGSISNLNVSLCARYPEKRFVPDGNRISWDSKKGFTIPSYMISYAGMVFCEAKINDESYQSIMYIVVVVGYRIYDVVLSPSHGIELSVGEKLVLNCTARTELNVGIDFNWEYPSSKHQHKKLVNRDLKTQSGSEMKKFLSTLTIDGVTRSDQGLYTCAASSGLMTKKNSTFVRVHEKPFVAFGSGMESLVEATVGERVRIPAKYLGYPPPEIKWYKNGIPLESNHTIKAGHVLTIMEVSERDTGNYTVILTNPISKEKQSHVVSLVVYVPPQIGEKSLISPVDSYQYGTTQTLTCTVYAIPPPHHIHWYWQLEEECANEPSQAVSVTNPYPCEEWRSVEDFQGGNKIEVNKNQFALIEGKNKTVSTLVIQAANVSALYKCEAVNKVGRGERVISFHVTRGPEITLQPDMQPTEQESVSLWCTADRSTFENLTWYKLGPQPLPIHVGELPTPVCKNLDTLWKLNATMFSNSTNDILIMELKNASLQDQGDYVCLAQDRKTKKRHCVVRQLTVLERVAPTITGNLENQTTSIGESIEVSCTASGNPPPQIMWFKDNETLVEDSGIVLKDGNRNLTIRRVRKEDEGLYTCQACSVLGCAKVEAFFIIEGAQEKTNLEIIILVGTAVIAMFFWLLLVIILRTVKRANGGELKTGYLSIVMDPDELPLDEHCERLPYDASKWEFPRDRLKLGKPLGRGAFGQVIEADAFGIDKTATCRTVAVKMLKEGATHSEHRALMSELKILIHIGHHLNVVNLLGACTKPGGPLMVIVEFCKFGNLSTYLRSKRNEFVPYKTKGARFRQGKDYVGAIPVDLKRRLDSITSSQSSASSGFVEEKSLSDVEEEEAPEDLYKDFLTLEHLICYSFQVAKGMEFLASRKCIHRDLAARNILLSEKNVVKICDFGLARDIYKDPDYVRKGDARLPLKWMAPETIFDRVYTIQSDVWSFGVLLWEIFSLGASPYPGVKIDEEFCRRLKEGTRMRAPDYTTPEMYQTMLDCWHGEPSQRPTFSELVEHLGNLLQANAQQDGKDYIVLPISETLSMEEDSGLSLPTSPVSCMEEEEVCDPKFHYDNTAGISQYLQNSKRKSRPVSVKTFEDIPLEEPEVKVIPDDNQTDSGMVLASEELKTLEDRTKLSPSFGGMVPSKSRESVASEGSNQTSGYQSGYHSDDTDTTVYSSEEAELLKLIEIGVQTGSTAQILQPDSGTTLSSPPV
T2 sequence (P10721 whole entry): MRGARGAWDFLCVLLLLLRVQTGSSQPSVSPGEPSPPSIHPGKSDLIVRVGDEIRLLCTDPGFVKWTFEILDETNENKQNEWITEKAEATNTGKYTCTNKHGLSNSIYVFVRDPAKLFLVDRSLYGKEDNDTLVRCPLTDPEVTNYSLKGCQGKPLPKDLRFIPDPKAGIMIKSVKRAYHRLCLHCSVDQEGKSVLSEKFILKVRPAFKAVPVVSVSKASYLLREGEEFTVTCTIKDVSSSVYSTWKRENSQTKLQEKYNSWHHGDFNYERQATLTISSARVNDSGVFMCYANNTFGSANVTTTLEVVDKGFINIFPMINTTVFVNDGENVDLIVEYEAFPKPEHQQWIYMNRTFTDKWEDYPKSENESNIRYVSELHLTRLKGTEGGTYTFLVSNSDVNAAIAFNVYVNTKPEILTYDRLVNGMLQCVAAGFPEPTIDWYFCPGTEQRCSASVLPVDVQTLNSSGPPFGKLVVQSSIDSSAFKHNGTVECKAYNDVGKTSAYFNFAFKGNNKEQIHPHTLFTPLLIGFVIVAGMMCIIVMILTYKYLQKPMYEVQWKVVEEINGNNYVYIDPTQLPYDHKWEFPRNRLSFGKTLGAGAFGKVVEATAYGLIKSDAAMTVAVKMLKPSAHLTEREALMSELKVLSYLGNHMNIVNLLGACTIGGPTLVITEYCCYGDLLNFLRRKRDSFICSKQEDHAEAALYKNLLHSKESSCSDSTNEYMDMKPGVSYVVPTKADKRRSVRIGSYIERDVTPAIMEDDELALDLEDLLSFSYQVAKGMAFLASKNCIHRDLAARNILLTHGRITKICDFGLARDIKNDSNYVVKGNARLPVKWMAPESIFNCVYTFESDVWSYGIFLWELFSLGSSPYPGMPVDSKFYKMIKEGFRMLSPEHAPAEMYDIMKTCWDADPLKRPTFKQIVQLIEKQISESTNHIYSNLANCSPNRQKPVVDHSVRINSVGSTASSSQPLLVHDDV
Sequence of Tyrosine-protein kinase Blk (P51451 2-505 limits assumed): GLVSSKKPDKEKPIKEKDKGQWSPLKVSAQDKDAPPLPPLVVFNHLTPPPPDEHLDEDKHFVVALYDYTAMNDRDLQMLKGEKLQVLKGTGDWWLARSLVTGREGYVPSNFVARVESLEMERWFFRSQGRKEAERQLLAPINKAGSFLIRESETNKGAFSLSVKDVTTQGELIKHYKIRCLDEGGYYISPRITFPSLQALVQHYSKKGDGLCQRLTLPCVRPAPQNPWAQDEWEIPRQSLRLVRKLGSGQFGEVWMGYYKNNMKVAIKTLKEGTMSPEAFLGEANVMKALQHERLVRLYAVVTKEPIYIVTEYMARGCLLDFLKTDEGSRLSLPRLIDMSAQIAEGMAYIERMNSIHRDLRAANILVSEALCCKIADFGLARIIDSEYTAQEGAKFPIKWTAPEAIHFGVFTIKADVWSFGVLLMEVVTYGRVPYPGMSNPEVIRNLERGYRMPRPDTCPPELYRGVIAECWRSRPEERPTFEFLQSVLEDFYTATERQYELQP
Sequence of Tyrosine-protein kinase Lck (P06239 whole entry, the tested form may be a part): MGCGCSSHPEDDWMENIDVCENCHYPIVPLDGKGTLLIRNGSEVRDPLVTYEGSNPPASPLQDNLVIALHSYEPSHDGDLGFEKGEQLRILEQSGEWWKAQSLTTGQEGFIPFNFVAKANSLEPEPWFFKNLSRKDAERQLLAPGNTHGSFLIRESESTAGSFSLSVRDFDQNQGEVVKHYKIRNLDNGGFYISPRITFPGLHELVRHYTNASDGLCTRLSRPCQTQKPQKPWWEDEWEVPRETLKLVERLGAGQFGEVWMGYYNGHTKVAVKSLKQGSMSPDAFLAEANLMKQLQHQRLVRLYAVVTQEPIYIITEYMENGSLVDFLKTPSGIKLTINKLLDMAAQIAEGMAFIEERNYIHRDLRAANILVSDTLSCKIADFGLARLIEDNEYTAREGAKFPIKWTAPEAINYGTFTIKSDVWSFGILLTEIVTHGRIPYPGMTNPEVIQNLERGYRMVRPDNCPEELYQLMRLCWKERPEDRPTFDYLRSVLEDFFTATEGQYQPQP

| SMILES | GI50 [1] [µM] | GI50 [2] [µM] | inhibition in vivo at 100 mg/kg [3] [%] | GI50 [4] [µM] | GI50 [5] [µM] | GI50 [6] [µM] | GI50 at 72 h [7] [µM] | GI50 [8] [µM] | inhibition [9] | GI50 [10] [µM] | GI50 at 72 h [11] [µM] | inhibition [12] | GI50 [13] [µM] | GI50 [14] [µM] | GI50 [15] [µM] | GI50 [16] [µM] | IC50 [17] [µM] | half-life [18] [h] |
| --- | --- | --- | --- | --- | --- | --- | --- | --- | --- | --- | --- | --- | --- | --- | --- | --- | --- | --- |
| Cc1ccc(NC(=O)c2ccc(CN3CCN(C)CC3)cc2)cc1Nc1nccc(-c2cccnc2)n1 [IMATINIB] | > 10 | > 10 | 31.9 | 0.008 | > 10 | > 10 | > 10 | > 10 | Active | 0.014 | > 10 | Active | > 10 | > 10 | > 10 | > 10 | – | – |
| Cc1ccc(C(=O)N2CCC(Oc3cc(NC(=O)c4ccc(CN5CCN(C)CC5)c(C(F)(F)F)c4)ccc3C)CC2)cn1 | 0.035 | 8.49 | 66.8 | 0.023 | 0.658 | 8.14 | > 10 | 6.08 | – | 0.095 | > 10 | – | 3.96 | 3.47 | 7.34 | 5.73 | 0.012 | 2.83 |
